Among the data in PubChem BioAssay AID504382 (The Scripps Research Institute Molecular Screening Center, 2011) are fluorescence artifact activation values, retold here.

Screen size: about 2,500 compounds; about 460 (18%) were called active. The list is a sample of the results. A number with no mark means an inactive call.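 Rule for the calls: active = mean activation above a cutoff of low control average plus 3 SD from the earlier screen (cut at about 12% in these data); inactive = the rest.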

This assay in a line: compound fluorescence interference without thin filaments, confirmation, artefact control for cardiac RTF calcium sensitizer project, biochemical (AID 504382). The conditions noted are these: IANBD fluorescence interference counterscreen, buffer, EC20 Ca2+; at 7.2 µM; hits give high values; scaled: EC20 calcium 0, EC100 calcium 100. Summed up:
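Also added: EC20 calcium, 0.472 mM; dosing: single nominal 7.2 µM compound dose, 0.7% DMSO final; timing: 15 min, 25 °C; detection: fluorescence intensity, excitation 480 nm, emission 540 nm; replicates: each compound tested in triplicate wells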
For orientation: The purpose of a counterscreen is to sort out artefacts and off-target activity.
As for `Cc1ccc(/C=C2\CCC3=C2OC(N)=C(C#N)C3c2ccc(C)cc2)cc1` (stereo not drawn), the fluorescence artifact activation was 0.12%. The value for `N#C/C(=C\c1ccc(N2CCOCC2)o1)c1nc2ccccc2[nH]1` was 14.2% (active); that for `Cc1cccc(CN2C(=O)N/C(=C/c3ccc(C)s3)C2=O)c1` was 0.03%.

For `C[C@@H]1CC=C[C@H]2[C@H]1C(=O)N(Cc1ccccc1)[C@H]2c1ccc(-c2cc3ccccc3s2)cc1F`, the fluorescence artifact activation was 0.21%. The value for `C(=N\c1nc2ccccc2n1CCN1CCOCC1)/c1cccs1` was -0.03%; that for `Oc1ccc(-c2c(C3=CCCCC3)sc3ccccc23)cc1` was 28.2% (active). For the molecule `O=C(CSc1nc2cc(Cl)ccc2s1)c1cc2ccccc2o1`, the fluorescence artifact activation is 39.2% (active). Turning to `CC(C)CN(C(=O)CCCc1nc2ccccc2c(=O)[nH]1)c1c(N)n(Cc2ccccc2)c(=O)[nH]c1=O`, the fluorescence artifact activation is 0.01%. The result for `CCOC(=O)C1=C(C)N=c2s/c(=C/c3ccc(OCC(=O)O)c(OC)c3)c(=O)n2C1c1ccc(Cl)cc1` (stereo not drawn) reads -0.04%. The result for `CCN(CC)c1ccc(NC(=S)Nc2ccc(F)cc2)cc1` reads 0.1%; that for `N#Cc1ccc(S(=O)(=O)NC2CCN(Cc3ccccc3)CC2)cc1`, 2.37%.

Take `N=C1/C(=C\c2coc3ccc(O)cc3c2=O)C(=O)N=C2SC=CN12`: the fluorescence artifact activation is -0.02%.

Take `O=C(c1ccccc1)N1C(=O)C(c2ccccc2)Oc2ccccc21` (stereo not drawn): the fluorescence artifact activation was -0.12%. The value for `O=C(CCc1ccc(S(=O)(=O)NCCc2ccccc2)cc1)N1CCN(Cc2ccc3c(c2)OCO3)CC1` was -0.04%; that for `CC1(C)C2CCC(C2)C1(C)N=C1OC(CCl)CS1` (stereo not drawn) was 1.52%; that for `COC(=O)C/C(O)=C(/N=Nc1cccc(C(F)(F)F)c1)C(=O)OC` was 0.94%. The result for `CC1CCC(C(C)C)C(OC(=O)Cn2c(-c3ccccc3)[n+](C)c3ccccc32)C1` (stereo not drawn) reads 0%; that for `Cn1cccc1/C=C1/SC(=S)N(CC(=O)O)C1=O`, 52.3% (active); that for `CCOc1cccc(NC(=O)/C(C#N)=C\c2cn(CC(=O)O)c3ccccc23)c1`, 0.19%.

Take `CN(Cc1ccccc1)C(=O)c1ccc(NC(=O)Cc2ccc(NC(=O)C3CCCN(S(=O)(=O)c4cccc([N+](=O)[O-])c4)C3)cc2)cc1` (stereo not drawn): the fluorescence artifact activation was 0.65%. The value for `CCC[C@@H](CN1CCC[C@H]1CN1C(N)=NC[C@@H]1Cc1ccccc1)N1C[C@@H](Cc2ccccc2)N(CCCC2CCCC2)C1=N` was 7.46%; that for `Cn1c(NC(=O)C[n+]2cc(-c3ccc(Cl)cc3)n3c2CCC3)cc(=O)n(C)c1=O` was 1.86%. The result for `Cc1ccc2oc3c(SCc4nc5ccccc5[nH]4)nc(C)nc3c2c1` reads 6.37%. The result for `Cc1cc[n+](-c2[nH]c(=O)sc2/C=N/NC([S-])=Nc2ccccc2)cc1C` reads 0.4%. For the molecule `Cc1cc(C)c(C#N)c(Sc2nnnn2-c2ccccc2)n1`, the fluorescence artifact activation was 11.6%. On to `Fc1ccc(CN2CC[C@H]3C=CCc4cccc(c43)C2)cc1`, for which the fluorescence artifact activation is 52.5% (active). The result for `Cc1ccc(NC(=O)Nc2ccc(F)cc2)cc1Cl` reads 4.13%; that for `O=S(=O)(/N=C(/Nc1nc2ccccc2s1)c1ccccc1)c1ccc(F)cc1`, 0.13%. As to `O=c1cc2oc3cc(O)c(O)cc3c(-c3ccccc3O)c-2cc1O`, the fluorescence artifact activation was 0.4%.

Turning to `O=C(CN1CCc2ccccc2C1)Nc1cc(S(=O)(=O)N2CCOCC2)ccc1N1CCOCC1`, the fluorescence artifact activation is 0.07%.

As to `COc1cc2c3nnc(-c4ccc(F)cc4)c-3cn(Cc3ccc(C)cc3)c2cc1OC`, the fluorescence artifact activation was 0.37%. The value for `CN1CC[C@@H]2C(=O)N3CCc4ccc(Br)cc4[C@@H]3C[C@@H]21` was 0.24%. The value for `Clc1ccc(-c2cn3nc4c(nc3n2)CCCC4)cc1` was 0.71%. On to `O=C(Nc1nccs1)C1CCN(S(=O)(=O)c2ccccc2)CC1`, for which the fluorescence artifact activation was 461% (active).

In the case of `C[n+]1ccc(/C=C/c2c[nH]c3ccc(F)cc23)cc1`, the fluorescence artifact activation is 0.16%.

In the case of `O=C1C=C(NCc2ccco2)CC(c2ccc(Cl)cc2)C1` (stereo not drawn), the fluorescence artifact activation was 0.31%. Regarding `CCC1(C)COC(c2ccc(OC)c(OC)c2)OC1` (stereo not drawn), the fluorescence artifact activation was 0.06%. As for `O=C(COC(=O)/C=C/c1ccc(Cl)cc1)NCCN1C(=O)CSC1=O`, the fluorescence artifact activation is -0.09%. Regarding `N#C/C(=C/c1ccc(N2CCOCC2)o1)C(=O)NC1CCCCC1`, the fluorescence artifact activation was -0.06%. The value for `Cc1sc(NC(=O)CSc2nnc(C(C)C)n2C)c(C#N)c1C` was 21.9% (active); that for `Cc1ccc(NC(=O)COc2ccc(/C=N/NC(=O)CSCc3ccccc3)cc2)cc1` was 12.9% (active); that for `N#CC1=C(N)OC2=C(CC/C2=C\c2ccccc2)C1c1ccccc1` (stereo not drawn) was 1.94%. On to `Cc1cc(N2CCCC2)ccc1/C=C1\NC(=S)N(C)C1=O`, for which the fluorescence artifact activation is 5.61%. The result for `COC(=O)c1cc2c(cc1NC(=O)CSCCc1ccccn1)OCO2` reads 0.01%; that for `CC(Sc1nnc(NCc2ccccc2)s1)C(=O)Nc1ccc2c(c1)C(=O)c1ccccc1C2=O` (stereo not drawn), 49% (active). The result for `CCN1CCN(Cc2c(O)ccc3c2O/C(=C\c2ccc(C)cc2)C3=O)CC1` reads 0.17%.

On to `COC(=O)c1ccccc1NC(=O)[C@@H]1CCC(=O)N1C1OC(=O)c2c1ccc(OC)c2OC` (stereo partly drawn), for which the fluorescence artifact activation was 0.09%. Regarding `Cc1cc(C=C2C(=O)c3ccccc3C2=O)c(C)n1-c1ccc(Cl)cc1`, the fluorescence artifact activation was -0.07%.

As to `Cc1cc(S(=O)(=O)Nc2c(C)nn(C)c2C)c(Cl)cc1Cl`, the fluorescence artifact activation was 0.08%. The value for `NC(=O)c1cc2ccc(O)cc2oc1=NCc1ccccc1` was 0.04%; that for `CC(C)C(C(=O)O)N1C(=O)/C(=C/c2cccn2C)SC1=S` (stereo not drawn) was 12.3% (active).

For `COCCn1c(=NC(=O)/C=C/c2ccccc2)sc2cc(NC(C)=O)ccc21`, the fluorescence artifact activation was 3.82%. The result for `CC1CC1c1ccc(/C=C(\C#N)C(=O)Nc2cccc(Cl)c2Cl)o1` (stereo not drawn) reads 4%; that for `C=CCn1c(=O)[nH]c2nc3cc(N=CN(C)C)c(C)cc3nc2c1=O`, 16.2% (active); that for `Cc1noc(C)c1NC(=O)N(C)C[C@H]1Oc2c(NS(=O)(=O)c3cccs3)cccc2C(=O)N([C@H](C)CO)C[C@@H]1C`, -0.07%. Regarding `COc1ccc(Cc2n[nH]c(=O)c3ccccc23)cc1OC`, the fluorescence artifact activation is 0.32%.

On to `COC(=O)c1ccc(S(=O)(=O)N(CCO)Cc2ccccc2)n1C`, for which the fluorescence artifact activation is -0.01%.

For `COc1cc(/C=C2\CCC(C)C3=C(c4cc(OC)c(OC)c(OC)c4)C(C#N)=C(N)OC32)cc(OC)c1OC` (stereo not drawn), the fluorescence artifact activation was 14.5% (active).

Regarding `COc1ccc(N=Cc2sc(O)c3ccccc23)cc1`, the fluorescence artifact activation is 27.5% (active). The result for `C/C(=N/Nc1ccnc2cc(Cl)ccc12)c1ccc(N)cc1` reads 2.55%; that for `C=CCN1C(=O)[C@@H]2Cc3c([nH]c4ccccc34)C(c3ccc(O)cc3)N2C1=S` (stereo partly drawn), -0.05%.

For `O=C(N/N=C/c1sc(N2CCOCC2)nc1-c1ccccc1)c1cccc(S(=O)(=O)N2CCCC2)c1`, the fluorescence artifact activation was 0%. The value for `C/C(Cn1cnc([N+](=O)[O-])n1)=N\NC(=O)c1cccc(F)c1` was 0.05%. The value for `COc1ccc(C)cc1NC(=O)C12CCC(C)(C(=O)O1)C2(C)C` (stereo not drawn) was 6.57%; that for `CCOc1ccc(C(=O)NCC(=O)Nc2ncccc2C)cc1OCC` was 1.27%; that for `CCCc1cc(=O)oc2c3c(cc(OCC(=O)N[C@@H](CSC)C(=O)O)c12)OC(C)(C)CC3` was 14.3% (active). The value for `CC(=O)c1ccc(C(=O)Nc2sc3c(c2C(N)=O)CCN(Cc2ccccc2)C3)cc1` was -0.06%; that for `CCOc1ccccc1C=NNC(=O)CCCCC(=O)NN=Cc1ccccc1OCC` was 0.77%; that for `CCn1c(Cc2ccccc2)nnc1SCC(=O)OC(C)C` was 0.3%. Take `Nc1c(S(=O)(=O)c2ccccc2)c2nc3ccccc3nc2n1/N=C/c1ccco1`: the fluorescence artifact activation was -0.02%. In the case of `COc1cccc2c1C(=O)c1c(O)c3c(c(O)c1C2=O)C[C@@](O)(C(=O)CO)C[C@@H]3OC1CC(N)C(O)C(C)O1` (stereo partly drawn), the fluorescence artifact activation was 0.06%.

With `Cc1cc(NC(=O)CN2C(=O)[C@@H]3[C@H](C2=O)[C@@H]2C[C@H]3C(Br)C2Br)no1` (stereo partly drawn), the fluorescence artifact activation was 19.4% (active). In the case of `CCN1/C(=C/C=C/c2oc3ccc(-c4ccccc4)cc3[n+]2CC)Oc2ccc(-c3ccccc3)cc21`, the fluorescence artifact activation is -0.02%.

Take `COc1ccc(-n2nc3c(N4CCC(C(=O)NCc5ccco5)CC4)nnc(C)c3c2C)cc1`: the fluorescence artifact activation is 0.15%. The value for `Cc1cc(C(=O)COc2cccc3cccnc23)c(C)n1C` was 21.4% (active); that for `COc1ccc(CNCc2cccc(Cl)c2)cc1` was 0.14%. The result for `CCN(CC)c1ccc(/C=C/C(=O)C2C(=O)C=C(C)OC2=O)cc1` (stereo not drawn) reads 0.16%; that for `Cc1nn(-c2ccccc2)c(Cl)c1C(=O)NC1CCCCC1`, 4.56%.

As for `C=CCn1c(=O)c(C(=O)NCCNCC)c(O)c2ccccc21`, the fluorescence artifact activation is 0.84%. For the molecule `O=C1S/C(=C\c2ccc(N3CCOCC3)o2)C(=O)N1c1ccccc1`, the fluorescence artifact activation was 22.4% (active). For the molecule `O=C(CSCc1ccco1)NC1CCCC1`, the fluorescence artifact activation is 5.75%.

On to `COc1ccc(C2=NN(C(=O)CSc3ncccn3)C(c3ccc(C)cc3)C2)cc1` (stereo not drawn), for which the fluorescence artifact activation is 202% (active). `c1ccc(Nc2nc3ccccc3n3cnnc23)cc1`: the fluorescence artifact activation is 0.03%.

As to `CN1CCc2c(sc(/N=C/c3ccco3)c2C(N)=O)C1`, the fluorescence artifact activation is 0.04%. Take `CC1(C)CC(=O)C=C(NCc2ccc(Cl)c(Cl)c2)C1`: the fluorescence artifact activation was -0.02%. The result for `CC1(C)CC2CC(C)(CN2C(=S)Nc2ccccc2F)C1` (stereo not drawn) reads 0.69%; that for `COC(=O)c1c(NC(=O)CN2CCN(c3cccc(Cl)c3)CC2)sc(C)c1C`, 0.21%.

As to `O=C1OCC/C1=C\c1ccccc1O`, the fluorescence artifact activation is -0.06%. The value for `N#C/C(=C\c1ccc(N2CCOCC2)o1)C(=O)N1CCOCC1` was 0.05%; that for `COc1ccc(N=Cc2cc3c(cc2O)OC(N)=C(C#N)C3c2ccccc2)cc1` (stereo not drawn) was 32.9% (active). As to `O=C(Cn1c(=O)c(=O)n(Cc2ccccc2)c2ccc(Cl)cc21)Nc1ccc(F)cc1F`, the fluorescence artifact activation was 0.95%. The result for `C/C(=N\NC(=O)c1ccccc1)c1ccc(NC(=O)c2cccs2)cc1` reads 0.85%; that for `N#CC12COC3(CCCCC3C1(C#N)C#N)OC2=N` (stereo not drawn), 0.14%; that for `COc1ccccc1/C=[N+](\[O-])C1SC(=S)N(C)C1(C)C` (stereo not drawn), 0.01%. Turning to `CC(=O)[C@H]1[C@H](C#N)C[C@H]2[C@@H]3CC=C4C[C@@H](O)CC[C@]4(C)[C@H]3CC[C@@]21C`, the fluorescence artifact activation is 10.9%. In the case of `COC(=O)c1c(NC(=O)c2ccnn2C)sc(C)c1C`, the fluorescence artifact activation is 0.09%. The result for `COC(=O)c1ccc(NC(=O)c2cccc(OC)c2)cc1` reads 0.1%. Take `COCCCN1C(=O)/C(=C/c2ccc(CNS(=O)(=O)c3ccccc3)o2)C(C(=O)OC)=C1C`: the fluorescence artifact activation was 0.04%.
